Source: paper PMC9742152 (ChemMedChem, 2022)
Read-outs that look alike come from different tables or passages of the source.

Tests used:
[1] = tested on: MCF-7 breast cancer cells; test: Anti-proliferative assay, MCF-7 cells; assay type: cell-based, human; details: read-out: GI50 MCF-7
Procedure, shortened: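 MCF-7 cells kept at 37 °C, 5% CO2 in RPMI 1640 with 17% FBS, 2 mM L-glutamine and gentamicin, in full (not estrogen-deprived) media; seeded 5000 cells/well, grown 24 h without compound, then exposed to test compound at 10−9–10−4 M or vehicle. Cell protein measured by sulforhodamine B staining at 96 h; GI50 is the mean of two determinations.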

[2] = tested on: MDA MB-231 breast cancer cells; test: Anti-proliferative assay, MDA MB-231 cells; assay type: cell-based, human; details: read-out: GI50 MDA MB-231
Procedure, shortened: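 MDA MB-231 cells kept at 37 °C, 5% CO2 in RPMI-1640 with 10% FBS, penicillin and streptomycin; seeded 8000 cells/well, allowed to adhere 24 h, then given test compound or vehicle. BrdU incorporation kit assay run at 48 h; signal expressed as percent of mean control to derive GI50; experiments in triplicate, mean of three determinations.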

HOP-62 = test: NCI 60-cell line assay, Lung HOP-62; assay type: cell-based
HCT-116 = test: NCI 60-cell line assay, Colon HCT-116; assay type: cell-based
SF-539 = test: NCI 60-cell line assay, CNS SF-539; assay type: cell-based; details: read-out: GI50 CNS SF-539
UACC-62 = test: NCI 60-cell line assay, Melanoma UACC-62; assay type: cell-based
OVCAR-3 = test: NCI 60-cell line assay, Ovarian OVCAR-3; assay type: cell-based
SN12C = test: NCI 60-cell line assay, Renal SN12C; assay type: cell-based; details: read-out: GI50 Renal SN12C
NCI-60 cell line panel = test: NCI 60-cell line assay, mean over whole panel; assay type: cell-based; details: for IC50: read-out: MGM (mean concentration that caused 50% growth inhibition in all 60 cell lines)
Bovine brain tubulin [3] = test: Inhibition of tubulin assembly; assay type: biochemical; details: for IC50: read-out: Tubulin assembly IC50, 10 μM tubulin, mean ±SD
Bovine brain tubulin [4] = test: Inhibition of [3H]colchicine binding to tubulin; details: 5 μM inhibitor, 5.0 μM [3H]colchicine, 1.0 μM tubulin, mean ±SD
steroid sulfatase (STS) [5] = target: T1, steroid sulfatase (STS) (Homo sapiens, UniProt P08842); test: In vitro cell-free sulfatase assay, JEG-3 lysate; assay type: biochemical
T1 sequence (P08842 22-583): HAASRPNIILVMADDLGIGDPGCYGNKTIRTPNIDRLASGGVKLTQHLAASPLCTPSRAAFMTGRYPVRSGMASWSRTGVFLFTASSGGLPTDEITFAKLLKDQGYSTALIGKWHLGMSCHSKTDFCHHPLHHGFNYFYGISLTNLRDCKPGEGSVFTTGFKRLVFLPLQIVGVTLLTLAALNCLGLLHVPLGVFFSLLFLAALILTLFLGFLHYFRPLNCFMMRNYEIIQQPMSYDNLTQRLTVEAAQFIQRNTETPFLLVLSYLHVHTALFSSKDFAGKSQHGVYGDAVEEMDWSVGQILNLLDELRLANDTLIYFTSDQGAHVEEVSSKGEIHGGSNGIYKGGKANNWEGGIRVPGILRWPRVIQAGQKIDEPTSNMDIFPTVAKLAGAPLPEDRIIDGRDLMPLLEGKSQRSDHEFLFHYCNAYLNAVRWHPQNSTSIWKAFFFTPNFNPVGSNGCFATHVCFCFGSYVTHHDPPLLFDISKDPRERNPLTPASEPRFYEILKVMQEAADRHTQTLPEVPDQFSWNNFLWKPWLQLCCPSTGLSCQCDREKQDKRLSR

steroid sulfatase (STS) [6] = target: T1, steroid sulfatase (STS); test: In vitro whole cell sulfatase assay, intact JEG-3 cells; assay type: cell-based
[7] = Hydrolysis in wet DMSO-d6 at 25 °C followed by 1H NMR; details: for % hydrolysed (conversion into the phenol) after 30 days: wet DMSO-d6, room temperature, water/substrate ~60:1
[8] = cited from earlier work
[9] = Homo sapiens, HOP-62, read-out: GI50 Lung HOP-62
[10] = Homo sapiens, HCT-116, read-out: GI50 Colon HCT-116
[11] = Homo sapiens, UACC-62, read-out: GI50 Melanoma UACC-62
[12] = Homo sapiens, OVCAR-3, read-out: GI50 Ovarian OVCAR-3
[13] = wet DMSO-d6, 25 °C, 0 days, 1H NMR
[14] = wet DMSO-d6, 25 °C, 15 days, 1H NMR
[15] = wet DMSO-d6, 25 °C, 30 days, 1H NMR
[16] = MCF-7, full media, 96 h, mean of two determinations
[17] = NCI-60, mean of three determinations

C[C@]12CC[C@@H]3c4cc(OC(F)F)c(OS(N)(=O)=O)cc4CC[C@H]3[C@@H]1CC[C@@H]2O [Compound 12, 2-Difluoromethoxy-3-sulfamoyloxy-17β-hydroxyestra-1,3,5(10)-triene] gave a GI50 ([1]; Homo sapiens, MCF7, 96 h) of 1100 nM, a GI50 ([2]; Homo sapiens, MDA-MB-231, 48 h) of 1110 nM and a GI50 (HOP-62; [9]) of 634 nM. It also gave a GI50 (HCT-116; [10]) of 406 nM, a GI50 (SF-539; Homo sapiens) of 313 nM and a GI50 (UACC-62; [11]) of 498 nM. It also gave a GI50 (OVCAR-3; [12]) of 386 nM, a GI50 (SN12C; Homo sapiens, SN12C) of 692 nM and an IC50 (NCI-60 cell line panel; 60 cell) of 646 nM. For the same compound, the IC50 (Bovine brain tubulin [3]) was 6600 ± 700 nM, the “Colchicine binding (% Inhibition)” value (Bovine brain tubulin [4]) was 22 ± 1% and the IC50 (steroid sulfatase (STS) [5]) was 75 nM. It also gave an IC50 (steroid sulfatase (STS) [6]) of 18.6 nM.
In the case of C[C@]12CC[C@@H]3c4cc(OC(F)F)c(O)cc4CC[C@H]3[C@@H]1CC[C@@H]2OS(N)(=O)=O [Compound 11, 2-Difluoromethoxy-3-hydroxy-17β-sulfamoyloxyestra-1,3,5(10)-triene], the GI50 ([1]; Homo sapiens, MCF7, 96 h) is reported as greater than 5000 nM, the GI50 ([2]; Homo sapiens, MDA-MB-231, 48 h) is reported as greater than 10000 nM and the GI50 (HOP-62; [9]) is reported as 648 nM. For the same compound, the GI50 (HCT-116; [10]) was 375 nM, the GI50 (SF-539; Homo sapiens) was 427 nM and the GI50 (UACC-62; [11]) was 460 nM. The GI50 (OVCAR-3; [12]) was 383 nM, the GI50 (SN12C; Homo sapiens, SN12C) was 1220 nM and the IC50 (NCI-60 cell line panel; 60 cell) was 813 nM. The IC50 (Bovine brain tubulin [3]) was greater than 20000 nM, the IC50 (steroid sulfatase (STS) [5]) was greater than 5000 nM and the “STS inhibition in JEG-3 lysate (in words)” value (steroid sulfatase (STS) [5]; JEG-3 lysate) was “inactive”. The “% of the compound in the reaction mixture, 0 days” value [7, 13] was 0%, the “% of the compound in the reaction mixture, 15 days” value (“% of the compound … 15 days” below) [7, 14] was 68% and the “% of the compound in the reaction mixture, 30 days” value (“% of the compound … 30 days” for short) [7, 15] was 92%.
For COc1cc2c(cc1O)CC[C@@H]1[C@@H]2CC[C@]2(C)[C@@H](O)CC[C@@H]12 [Compound 1, 2-Methoxyestradiol, reference compound], the IC50 (Bovine brain tubulin [3]) is listed as 8300 ± 800 nM, the “Colchicine binding (% Inhibition)” value (Bovine brain tubulin [4]) is listed as 36 ± 3% and the bioavailability [8] is listed as roughly 1%.
With COc1cc2c(cc1OS(N)(=O)=O)CC[C@@H]1[C@@H]2CC[C@]2(C)[C@@H](OS(N)(=O)=O)CC[C@@H]12 [Compound 4, 2-methoxyestradiol-3,17-O,O-bissulfamate, reference compound] the GI50 [1, 16] was 520 nM, the IC50 (Bovine brain tubulin [3]) was 2300 ± 100 nM and the “Colchicine binding (% Inhibition)” value (Bovine brain tubulin [4]) was 33 ± 3%. For the same compound, the bioavailability [8] was roughly 85%, the “% of the compound in the reaction mixture, 0 days” value [7] was 100% and the “% of the compound … 15 days” value [7] was 81%. The “% of the compound … 30 days” value [7] was 69% and the “% hydrolysed (conversion into the phenol) after 30 days” value ([7]; 30 days) was 31%.
C[C@]12CC[C@@H]3c4cc(OC(F)F)c(O)cc4CC[C@H]3[C@@H]1CC[C@@H]2O [Compound 9, 2-Difluoromethoxy-3,17β-bis-hydroxyestra-1,3,5(10)-triene] showed a GI50 ([1]; Homo sapiens, MCF7, 96 h) of 2600 nM, a GI50 ([2]; Homo sapiens, MDA-MB-231, 48 h) of 3030 nM and an IC50 (Bovine brain tubulin [3]) of 12400 ± 100 nM.
In the case of C[C@]12CC[C@@H]3c4cc(C(F)F)c(OS(N)(=O)=O)cc4CC[C@H]3[C@@H]1CCC2=O [Compound 23, 2-difluoromethylestrone sulfamate, reference compound], the “times more potent than 16, JEG-3 lysate assay” value (steroid sulfatase (STS) [5]; vs 16) is reported as “about 3 times”, the “times more potent than 16, whole cells” value (steroid sulfatase (STS) [6]; vs 16) is reported as “about 100 times” and the “% of the compound in the reaction mixture, 0 days” value [7, 13] is reported as 100%. The “% of the compound … 15 days” value [7, 14] was 24% and the “% of the compound … 30 days” value [7, 15] was 5%.
In the case of C[C@]12CC[C@@H]3c4cc(OC(F)F)c(OS(N)(=O)=O)cc4CC[C@H]3[C@@H]1CC[C@@H]2OS(N)(=O)=O [Compound 10, 2-Difluoromethoxy-3–17β-bis-sulfamoyloxyestra-1,3,5(10)-triene], the GI50 [1, 16] is reported as 280 nM, the GI50 ([2]; MDA MB-231, 48 h, mean of three determinations) is reported as 740 nM and the GI50 (HOP-62; read-out: GI50 Lung HOP-62, NCI-60, mean of three determinations) is reported as 1980 nM. For the same compound, the GI50 (HCT-116; read-out: GI50 Colon HCT-116, NCI-60, mean of three determinations) was 474 nM, the GI50 (SF-539; [17]) was 266 nM and the GI50 (UACC-62; read-out: GI50 Melanoma UACC-62, NCI-60, mean of three determinations) was 564 nM. The GI50 (OVCAR-3; read-out: GI50 Ovarian OVCAR-3, NCI-60, mean of three determinations) was 527 nM, the GI50 (SN12C; [17]) was 567 nM and the “overall anti-proliferative activity in NCI 60-cell line panel (in words)” value (NCI-60 cell line panel; average GI50, NCI-60) was “sub-micromolar”. The IC50 (NCI-60 cell line panel; all 60 cell lines) was 661 nM, the IC50 (Bovine brain tubulin [3]) was 3900 ± 500 nM and the “fold less active than CA-4 in tubulin assembly” value (Bovine brain tubulin [3]; vs CA-4) was “about 3 fold”. The “Colchicine binding (% Inhibition)” value (Bovine brain tubulin [4]) was 19 ± 0.5%, the “% of the compound in the reaction mixture, 0 days” value [7, 13] was 100% and the “% of the compound … 15 days” value [7, 14] was 32%. For the same compound, the “% of the compound … 30 days” value [7, 15] was 8%, the T1/2 of hydrolysis ([7]; wet DMSO-d6, estimated from Table 1) was ~ 10 days and the “% hydrolysed (conversion into the phenol) after 30 days” value ([7]; 30 days) was 92%.
With COc1ccc(/C=C\c2cc(OC)c(OC)c(OC)c2)cc1O [CA-4, combretastatin A-4, reference compound] the “Colchicine binding (% Inhibition)” value (Bovine brain tubulin [4]) was 98 ± 1%.
In the case of C[C@]12CC[C@@H]3c4cc(OC(F)F)c(O)cc4CC[C@H]3[C@@H]1CCC2=O [Compound 15, 2-Difluoromethoxy-3-hydroxyestra-1,3,5(10)-trien-17-one], the GI50 ([1]; Homo sapiens, MCF7, 96 h) is reported as greater than 5000 nM, the GI50 ([2]; Homo sapiens, MDA-MB-231, 48 h) is reported as greater than 10000 nM and the IC50 (Bovine brain tubulin [3]) is reported as greater than 20000 nM.
C[C@]12CC[C@@H]3c4cc(OC(F)F)c(OS(N)(=O)=O)cc4CC[C@H]3[C@@H]1CCC2=O [Compound 16, 2-Difluoromethoxy-3-sulfamoyloxyestra-1,3,5(10)-trien-17-one] gave a GI50 ([1]; Homo sapiens, MCF7, 96 h) of 580 nM, a GI50 ([2]; Homo sapiens, MDA-MB-231, 48 h) of 990 nM and an IC50 (Bovine brain tubulin [3]) of 4300 ± 200 nM. The “Colchicine binding (% Inhibition)” value (Bovine brain tubulin [4]) was 32 ± 4%, the IC50 (steroid sulfatase (STS) [5]) was 56 nM and the IC50 (steroid sulfatase (STS) [6]) was 5.6 nM.
In the case of COc1cc2c(cc1O)CC[C@@H]1[C@@H]2CC[C@]2(C)[C@@H](OS(N)(=O)=O)CC[C@@H]12 [Compound 22], the “% of the compound in the reaction mixture, 0 days” value [7, 13] is reported as 0%, the “% of the compound … 15 days” value [7, 14] is reported as 19% and the “% of the compound … 30 days” value [7, 15] is reported as 31%.
